Source: ChEMBL document CHEMBL5331120, “Stapled β-Hairpin Antimicrobial Peptides with Improved Stability and Activity against Drug-Resistant Gram-Negative Bacteria” (J Med Chem, 2023)
Converted amounts (≈) assume the structure as drawn. The source made the active and inactive calls. No cut-off for these calls is given here.

What was measured:
[1] = test system: Staphylococcus aureus; assay: Antimicrobial activity against Staphylococcus aureus ATCC 29737 assessed as inhibition of bacterial growth incubated for 18 hrs by broth microdilution method; type: functional, organism-based
Procedure, shortened: (§1)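 Standard broth microdilution in MHB. Overnight culture (37 °C, 120 rpm) adjusted to OD600 0.07 and diluted 1000× to 3 × 10^5 CFU/mL. Peptides serially diluted in triplicate, 18 h at 37 °C with 120 rpm shaking. Growth read as OD600; MIC is the lowest concentration with no visible growth. Colistin served as control for Gram-negatives, vancomycin for S. aureus.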

[2] = test system: Pseudomonas aeruginosa; assay: Antimicrobial activity against Pseudomonas aeruginosa ATCC 9027 assessed as inhibition of bacterial growth incubated for 18 hrs by broth microdilution method; type: functional; procedure, shortened: as §1
[3] = test system: Escherichia coli; assay: Antimicrobial activity against Escherichia coli ATCC 25922 assessed as inhibition of bacterial growth incubated for 18 hrs by broth microdilution method; type: functional; procedure, shortened: as §1
[4] = test system: Escherichia coli; assay: Antimicrobial activity against colistin resistant Escherichia coli clinical isolate R1 harboring mcr-1 gene assessed as inhibition of bacterial growth incubated for 18 hrs by broth microdilution method; type: functional, organism-based
Procedure, shortened: (§2)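 Overnight MHB culture (37 °C, 120 rpm) adjusted to OD600 0.07 (~10^8 CFU/mL), then diluted 1000× to 3 × 10^5 CFU/mL. Peptides serially diluted with the bacterial suspension in triplicate, shaken at 37 °C, 120 rpm for 18 h, then OD600 read. MIC is the lowest concentration with no visible growth. Colistin as positive control.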

[5] = test system: Escherichia coli; assay: Antimicrobial activity against colistin/carbapenem resistant Escherichia coli clinical isolate R2 harboring mcr-1 and NDM-1 gene assessed as inhibition of bacterial growth incubated for 18 hrs by broth microdilution method; type: functional, organism-based; procedure, shortened: as §2
[6] = test system: Erythrocyte; assay: Hemolytic activity in human RBC upto 128 uM incubated for 1 hr by absorbance based analysis; type: toxicity, cell-based
Procedure, shortened: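 Washed human RBCs from healthy volunteers at 4% in PBS. Peptide at 4–128 μM, 37 °C for 1 h. Supernatant after 1000g, 10 min spin read at OD540. 1% Triton X-100 gave full lysis; % hemolysis derived and HC50 estimated.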

[7] = test system: Escherichia coli; assay: Antimicrobial activity against Escherichia coli ATCC 25922 assessed as inhibition of bacterial growth compound pretreated for 1 hr with trypsin and measured after 18 hrs by broth microdilution method; type: functional, organism-based
Procedure, shortened: (§3)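 Peptide incubated with trypsin at a 1:2000 trypsin/peptide molar ratio (e.g., 1 mM peptide with 0.5 μM trypsin), 37 °C, 1 h. Reaction stopped at 80 °C for 10 min, then serially diluted against E. coli in MHB broth microdilution. Inoculum 3 × 10^5 CFU/mL, 37 °C, 120 rpm, 18 h, read by OD600, triplicates. Fold change in MIC taken versus untreated control.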

[8] = biological target: Trypsin (Homo sapiens, UniProt P07477+P07478+P35030); assay: Stability of compound assessed as trypsin (unknown origin) mediated compound degradation by measuring parent compound remaining measured after 1.5 hrs by RP-HPLC analysis; type: ADME, protein assay; conditions: trypsin, read-out: Stability
Procedure, shortened: (§4)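 Peptide with trypsin at a 1:2000 trypsin/peptide molar ratio, 37 °C, sampled at 15, 30, 60 and 90 min. Reaction stopped with an equal volume of 50% acetonitrile/1% TFA. Analysed on C18 RP-HPLC with UV at 220 nm; intact peptide given as % of AUC.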

[9] = test system: Escherichia coli; assay: Antimicrobial activity against Escherichia coli ATCC 25922 assessed as inhibition of bacterial growth incubated for 18 hrs in presence of 10% fetal bovine serum by broth microdilution method; type: functional, organism-based
Procedure, shortened: (§5)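 E. coli broth microdilution in MHB containing 10% fetal bovine serum. Inoculum 3 × 10^5 CFU/mL, diluted from an OD600 0.07 suspension. Incubated 18 h at 37 °C with 120 rpm shaking, OD600 read, triplicates. Fold change in MIC calculated against control MIC.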

[10] = test system: Cell membrane; assay: Induction of outer membrane permeabilization in Escherichia coli ATCC 25922 assessed as NPN uptake at 1 times MIC incubated for 1 hr by fluorescence based microplate reader analysis relative to control
Procedure, shortened: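 Exponential-phase cells washed twice in PBS pH 7, resuspended to OD600 0.4; equal volume 40 μM NPN added, then equal volume peptide (4, 8, 16 μM). Incubated 1 h at 37 °C with shaking. Fluorescence ex 355/em 405 nm; % uptake relative to no-compound (F0) and colistin 100 μM control (Fmax). Three repeats.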

[11] = test system: Cell membrane; assay: Induction of inner membrane permeabilization in Escherichia coli ATCC 25922 assessed as SYTOX green uptake at 1 times MIC incubated for 1 hr by fluorescence based microplate reader analysis relative to control
Procedure, shortened: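 Exponential-phase cells washed twice in PBS pH 7, resuspended to OD600 0.4; equal volume SYTOX green (4 μM) added, 5 min. Peptide added (4, 8, 16 μM), 1 h at 37 °C with shaking. Fluorescence ex 488/em 523 nm; % uptake computed from untreated (F0) and positive-control peptide BTT1 (Fmax) signals. Three repeats.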

[12] = test system: Escherichia coli; assay: Induction of membrane morphological changes in Escherichia coli ATCC 25922 at 16 uM measured after 1 hr by TEM analysis; type: functional, organism-based
[13] = test system: Escherichia coli; assay: Induction of membrane morphological changes in Escherichia coli ATCC 25922 at 16 uM measured after 3 to 6 hrs by TEM analysis; type: functional, organism-based; conditions: time 3-6 hrs
[14] = test system: Escherichia coli; assay: Bactericidal activity against Escherichia coli ATCC 25922 assessed as cell killing at 1 times MIC measured after 6 hrs relative to control; type: functional
Procedure, shortened: (§6)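 Time-kill against E. coli ATCC 25922 at 1× and 2× MIC, counted as CFU/mL over time. Limit of detection 50 CFU/mL; experiments repeated two times.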

[15] = test system: Escherichia coli; assay: Bactericidal activity against Escherichia coli ATCC 25922 assessed as cell killing at 2 times MIC measured after 3 hrs relative to control; type: functional; procedure, shortened: as §6
[16] = test system: Escherichia coli; assay: Antimicrobial activity against colistin resistant Escherichia coli clinical isolate R1 harboring mcr-1 gene assessed as fold increase in MIC incubated for 18 hrs by broth microdilution method relative to control; type: functional
[17] = test system: Escherichia coli; assay: Antimicrobial activity against colistin/carbapenem resistant Escherichia coli clinical isolate R2 harboring mcr-1 and NDM-1 gene assessed as fold increase in MIC incubated for 18 hrs by broth microdilution method relative to control; type: functional
[18] = test system: Escherichia coli; assay: Antimicrobial activity against colistin/carbapenem resistant Escherichia coli clinical isolate R3 harboring NDM-7 and OXA-181 gene assessed as fold increase in MIC incubated for 18 hrs by broth microdilution method relative to control; type: functional
[19] = test system: Escherichia coli; assay: Antimicrobial activity against Escherichia coli ATCC 25922 assessed as fold increase in MIC compound pretreated for 1 hr with trypsin and measured after 18 hrs by broth microdilution method relative to control; type: functional; conditions: trypsin pretreatment 1 hr; MIC measured after 18 hrs; procedure, shortened: as §3
[20] = Stability of compound assessed as trypsin (unknown origin) mediated compound degradation by measuring parent compound remaining measured after 1 hr by RP-HPLC analysis; type: ADME, protein assay; conditions: human, read-out: Stability; procedure, shortened: as §4
[21] = test system: Escherichia coli; assay: Antimicrobial activity against Escherichia coli ATCC 25922 assessed as fold increase in MIC incubated for 18 hrs in presence of 10% fetal bovine serum by broth microdilution method relative to control; type: functional; procedure, shortened: as §5
[22] = test system: Escherichia coli; assay: Antimicrobial activity against Escherichia coli ATCC 25922 assessed as fold increase in MIC incubated for 18 hrs in presence of NaCl by broth microdilution method relative to control; type: functional
Procedure, shortened: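 MHB broth microdilution against E. coli with 150 mM NaCl added to the medium. Inoculum 3 × 10^5 CFU/mL, 37 °C, 120 rpm, 18 h, OD600 read, triplicates. MIC fold change taken relative to control.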

CC(C)C[C@@H]1NC(=O)[C@H](CCCCN)NC(=O)CNC(=O)C2CCCN2C(=O)[C@H](CCCCN)NC(=O)[C@H](CC(C)C)NC(=O)[C@H](CCCCN)NC(=O)[C@H](CC(C)C)NC(=O)[C@H](CCCCN)NC(=O)[C@@H](N)CC/C=C/CC[C@@H](C(=O)O)NC(=O)[C@H](CCCCN)NC(=O)[C@H](CC(C)C)NC(=O)[C@H](CCCCN)NC1=O (single isomer, unassigned)
Activity [1]: inactive | MIC [2]: 8 µM (≈ 12.7 µg/mL) | MIC [3]: 8 µM (≈ 12.7 µg/mL) | Activity [4]: Active | Activity [5]: Active | Activity [6]: Non-Toxic | Activity [7]: Active | remaining at 1.5 h [8]: > 40% | Activity [9]: Active | Activity [10]: 70% | Activity [11]: 80% | Activity [12]: inactive | Activity [13]: Active | Activity [14]: 100% | Activity [15]: 100%

H-LKLKLKPGKLKLKL-OH
Activity [1]: inactive | fold change (FC) [16]: >=8 | fold change (FC) [17]: >=8 | fold change (FC) [18]: >=8 | fold change (FC) [19]: 8 | remaining at 1 h [20]: < 10% | fold change (FC) [21]: 8 | fold change (FC) [22]: 32 | Activity [10]: 40% | Activity [11]: 80%
